SMILES strings stand for the structures. pKi: −log10 of the molar value.

One data set addresses Serine protease 1 (Homo sapiens, UniProt P07477). Briefly: Inhibition of trypsin by amidase assay.
In a further data set the test system is Pneumocystis carinii. Briefly: (§1) Ability to reduce the severity of PCP in immunosuppressed rats after (iv) administration of 10 mg/kg/day. Type of data set: functional. The method in brief: (§2)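 Male Sprague-Dawley rats (150–200 g, barrier raised) were given corticosteroids to induce PCP. From week 6, groups of eight or more received the compound by single daily iv injection in 0.4 mL saline for 14 days, generally at 10 mg/kg. Rats were killed at the end of week 8. GMS-stained lung sections were scored from 0.5 to 4 (4 = >50% involvement), with saline and pentamidine control groups.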

For data set [1], the system named is Rattus norvegicus. The data set is described as §1. Type of data set: functional. The method in brief: as §2
The nature of data set [2]: Cytotoxicity in […], spleen and kidneys for pathologic changes by light microscopy.++ = most animals survived, with severe distress and marked local toxicity and some systemic toxicity and histopathologic abnormalities. Type of data set: tissue-based. Conditions: rat. The procedure, abridged:
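Male Sprague-Dawley rats (150–200 g), corticosteroid-immunosuppressed to induce PCP; from week 6, single daily iv injection for 14 days, usually 10 mg/kg in 0.4 mL saline (lower if insoluble or toxic); killed end of week 8. Liver, spleen, kidneys examined by light microscopy; daily health observation; toxicity graded 0 to 4+ at 10 mg/kg or highest dose tested.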

In the next data set the test system is Calf thymus DNA. Briefly: DNA binding affinity at low ionic strength as change in midpoint. Type of data set: nucleic-acid assay. Conditions: Bos taurus.
The test system of data set [3] is Rattus norvegicus. Briefly: Ability to reduce the severity of PCP in immunosuppressed rats after(iv) administration of 10 mg/kg/day. The data set is classed as functional. Conditions: in the assay text read “1.25 mg/kg/day” for “10 mg/kg/day”. The procedure, abridged:
as §2

Sequence of Serine protease 1 (P07477 whole entry): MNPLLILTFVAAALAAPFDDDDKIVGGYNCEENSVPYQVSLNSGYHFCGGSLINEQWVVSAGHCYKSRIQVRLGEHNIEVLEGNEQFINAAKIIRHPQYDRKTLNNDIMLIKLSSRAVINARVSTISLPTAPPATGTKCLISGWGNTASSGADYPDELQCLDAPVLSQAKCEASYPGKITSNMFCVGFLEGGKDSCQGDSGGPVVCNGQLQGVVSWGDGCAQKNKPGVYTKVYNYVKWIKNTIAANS

Compound `Cl.N=C(N)c1ccc(NCCCNc2ccc(C(=N)N)cc2[N+](=O)[O-])c([N+](=O)[O-])c1` showed a negative-log Ki (pKi) at Serine protease 1 of 5.37. In addition, the No. of animals in the data set with Pneumocystis carinii and in the data set on Rattus norvegicus [1] was 0 throughout. Also, in data set [2], the Toxicity entry was “most animals survived, with severe distress and marked local toxicity and some systemic toxicity and histopathologic abnormalities”. Further, the ΔTm with Calf thymus DNA was found to be 12.8 °C.
In the data set with Rattus norvegicus [3], `Cl.N=C(N)c1ccc(OCCCCCCOc2ccc(C(=N)N)cc2[N+](=O)[O-])c([N+](=O)[O-])c1` gave a No. of animals of 1.

Values taken from ChEMBL document CHEMBL1124749, “Analogues of 1,5-bis(4-amidinophenoxy)pentane (pentamidine) in the treatment of experimental Pneumocystis carinii pneumonia” (J Med Chem, 1990).
